Measurements gathered from unrelated publications.
Compare with care: the assays were run in different laboratories.
Read-out: cell growth or viability

Structure (SMILES)	cell line	technique	concentration	time	endpoint	value
O=C(NC[C@H](O)CO)c1ccncc1Nc1ccc(I)cc1F	MB002			7 days	IC50	> 10000 nM
CC(C)C[C@H](NC(=O)[C@H](Cc1ccccc1)NC(=O)c1cnccn1)B(O)O	NCI-H1563	ATP luminescence			IC50	22 nM
CCOc1cc(C(C)(C)C)ccc1C1=N[C@@](C)(c2ccc(Cl)cc2)[C@@](C)(c2ccc(Cl)cc2)N1C(=O)N1CCN(CCCS(C)(=O)=O)CC1	MB002			7 days	IC50	99.4 nM
CC(=O)Nc1cccc(-n2c(=O)n(C3CC3)c(=O)c3c(Nc4ccc(I)cc4F)n(C)c(=O)c(C)c32)c1	Calu-6	resazurin	6.25 nM	72 h	viability	74.2%
COc1cc(Nc2nccc(-c3cnn4nc(OC)ccc34)n2)cc(C(F)(F)F)c1	SK-ES1	ATP luminescence			IC50	190 nM
Cc1cc2c(cc1N1C(=O)c3cccc4c(CCCO)ccc(c34)C1=O)n(C)c(=O)n2C (racemic)	SW-403	resazurin			GI50	> 10000 nM
CC(=O)c1c(C)c2cnc(Nc3ccc(N4CCNCC4)cn3)nc2n(C2CCCC2)c1=O	MB002			7 days	IC50	10.8 nM
CC(=O)OC[C@H]1O[C@@H]([S-])[C@H](OC(C)=O)[C@@H](OC(C)=O)[C@@H]1OC(C)=O.CCP(CC)CC.[Au+]	KB 3-1	WST-1			Kb	100 nM
COc1cc2c(Nc3ccc(Br)cc3F)ncnc2cc1OCC1CCN(C)CC1	BT-474	ATP luminescence		72 h	GI50	5910 nM
C[C@H]1Oc2cc(cnc2N)-c2c(nn(C)c2C#N)CN(C)C(=O)c2ccc(F)cc21	HD-MB03			7 days	IC50	> 10000 nM
CC(=NN=c1[nH]c(C)cs1)c1c(O)c2ccccc2oc1=O	human Skin fibroblast	MTT		48 h	IC50	> 100000 nM
CCCCCCCCCC(=O)N[C@@H](Cc1c[nH]c2ccccc12)C(=O)N[C@H](CC(N)=O)C(=O)N[C@@H](CC(=O)O)C(=O)N[C@@H]1C(=O)NCC(=O)N[C@@H](CCCN)C(=O)N[C@@H](CC(=O)O)C(=O)N[C@H](C)C(=O)N[C@@H](CC(=O)O)C(=O)NCC(=O)N[C@H](CO)C(=O)N[C@@H]([C@H](C)CC(=O)O)C(=O)N[C@@H](CC(=O)c2ccccc2N)C(=O)O[C@@H]1C	KB 3-1	WST-1			Kb	> 64000 nM
